# Active and inactive are the calls of the source.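 How the source made its calls: active means Toxic to Huh-7.5 liver cells, with CC50, the dose killing half the cells, at most 24 µM; inactive means CC50 above 24 µM.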
# Tested on: Huh-7.5 viability, XTT absorbance
# Assay: Huh-7.5 cell cytotoxicity, late-stage follow-up, cytotoxicity control for HCV core dimerization inhibitor project, XTT absorbance, powder samples (AID 651583)
# How it was run: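 Material – Huh-7.5 cell line, viability by mitochondrial dehydrogenase activity · Replication – triplicate wells per concentration · Measure – CC50 from four-parameter sigmoidal fit of % inhibition versus DMSO · Benchmarks – DMSO control, cell-free compound blanks · Times – 72 h compound exposure at 37 °C · Technique – XTT-PMS absorbance, 450/650 nm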
row,Structure (SMILES),CC50
1,Cc1ccc(Cc2c(C)nc3nc(SCC(=O)NCCN4CCCCCC4)nn3c2C)cc1,42.6 µM (inactive)
2,Cc1ccc(Cc2c(C)nc3nc(SCC(=O)NCCN4CCOCC4)nn3c2C)cc1,> 12 µM (inactive)
3,Cc1ccc(Cc2c(C)nc3nc(SCC(=O)NCCN4CCCN(S(=O)(=O)c5ccc(C)cc5)CC4)nn3c2C)cc1,13.8 µM
4,Cc1ccc(Cc2c(C)nc3nc(SCC(=O)NCCN4CCN(CCc5ccccc5)CC4)nn3c2C)cc1,> 36 µM (inactive)
5,Cc1ccc(Cc2c(C)nc3nc(SCC(=O)NCCN4CCCN(S(=O)(=O)c5ccccc5)CC4)nn3c2C)cc1,9.51 µM
6,Cc1ccc(Cc2c(C)nc3nc(SCC(=O)NCCN4CCCN(S(C)(=O)=O)CC4)nn3c2C)cc1,193 µM (inactive)
7,Cc1ccc(Cc2c(C)nc3nc(SCC(=O)NCCN4CCN(S(=O)(=O)c5ccccc5)CC4)nn3c2C)cc1,37.6 µM (inactive)
8,Cc1ccc(Cc2c(C)nc3nc(SCC(=O)NCCN4CCNCC4)nn3c2C)cc1,33.8 µM (inactive)
9,Cc1ccc(Cc2c(CCc3ccccc3)nc3nc(SC(Cc4ccccc4)C(=O)NCCN4CCOCC4)nn3c2C)cc1 (stereo unspecified),22.1 µM
10,Cc1ccc(Cc2c(C)nc3nc(SCC(=O)NCCN4CCN(Cc5ccc(Cl)cc5)CC4)nn3c2C)cc1,> 4 µM (inactive)
11,Cc1ccc(Cc2c(C)nc3nc(SCC(=O)NCCN4CCN(Cc5ccc(F)cc5)CC4)nn3c2C)cc1,180 µM (inactive)
